Rows were chosen to be rich in hits. Some 5.9% of all compounds tested hit in one or more screens of this group.
KDM4C inh = inhibitors of human demethylase GASC-1 KDM4C; inhibition, % at 12.5 µM; Q9H3R0; GST-KDM4C 2-372, H3K9me3 peptide, LANCE TR-FRET; 96,000 compounds, 0.15% hits; AID 720574;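 active means mean replicate inhibition above about 25%, with at least 55% of replicates also reaching it, limit read from the data, passing the limit was not always enough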
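Test system – GST-tagged GASC-1 (JMJD2C) catalytic fragment, aa 2-372 · Medium – HEPES buffer, pH 7.5, plus ascorbate · Reagent – H3K9me3 peptide with Fe(II)/2OG · Compound – one test concentration per compound · Timing – 30 min reaction, 60 min detection, RT · Technique – TR-FRET with Eu antibody and ULight streptavidin, EDTA stop · Read-out basis – inhibition from TR-FRET ratio decrease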
Pf Dd2 growth = inhibitors of Plasmodium falciparum Dd2 growth; P. falciparum Dd2 growth, SYBR Green, 72 h; active compounds read low; AID 1159554; 94,000 compounds, 2.3% hits; activity change, % at 10 µM; in the data active means activity change below about -80%
IDH1 mut inh = IDH1 R132H (human) inhibition; O75874; IDH1 R132H reductase, diaphorase/resazurin fluorescence, 60 min; inhibition, % at 10 µM; 70,000 compounds, 0.18% hits; AID 624101; in the data active means inhibition above about 34%;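 further: 0% = DMSO and 100% = no enzyme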
Target sequence (O75874 whole entry R132H): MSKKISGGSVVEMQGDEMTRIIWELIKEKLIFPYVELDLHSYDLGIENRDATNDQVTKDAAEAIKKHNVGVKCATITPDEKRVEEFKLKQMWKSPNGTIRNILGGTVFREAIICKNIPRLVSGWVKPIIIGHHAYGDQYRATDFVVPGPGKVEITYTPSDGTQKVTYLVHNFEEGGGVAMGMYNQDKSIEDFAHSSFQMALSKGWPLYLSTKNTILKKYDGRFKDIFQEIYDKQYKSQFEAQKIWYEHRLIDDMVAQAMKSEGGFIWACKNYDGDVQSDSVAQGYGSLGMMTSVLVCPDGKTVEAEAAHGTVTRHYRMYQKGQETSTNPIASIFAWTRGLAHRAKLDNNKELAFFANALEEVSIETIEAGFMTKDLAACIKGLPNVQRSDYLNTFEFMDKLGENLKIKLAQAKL
T cruzi growth = blocks T. cruzi growth in NIH3T3 culture | T. cruzi beta-gal in NIH3T3, GalScreen luminescence, 90 h | inhibition, % at 8.34 µM | 77,000 compounds, 5.9% hits | AID 624255;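 active means mean inhibition above about 93%, with at least 55% of replicates each passing it, limit read from the data, passing the limit was not always enough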
* hit, by the source's call; . = not tested or not shown; ! = repeats disagree.

SMILES	KDM4C inh	Pf Dd2 growth	IDH1 mut inh	T cruzi growth
C[C@H]1CN([C@@H](C)CO)S(=O)(=O)c2ccc(C#Cc3ccccc3F)cc2O[C@H]1CN(C)C(=O)c1ccc2c(c1)OCO2	2.5	-88.0*	.	.
O=C(O)C1CCCCC1C(=O)Nc1ccc(C(=O)N2CCCCC2)c(Cl)c1 (stereo not given)	.	.	1.9	.
O=C(CN1CCOCC1)NCC[C@H]1CC[C@H](NC(=O)c2ccc3c(c2)OCO3)[C@H](CO)O1	49.7*	-9.3	61.4*	-0.1
Cn1c(SCC(=O)Nc2ccccc2[N+](=O)[O-])nc2ccccc2c1=O	.	.	2.9	.
CC(C(=O)N1CCN(C)CC1)N(c1ccc(Oc2ccccc2)cc1)S(C)(=O)=O (stereo not given)	.	.	0.1	.
CCCNC(=O)N1[C@H](C#N)[C@H](c2ccc(-c3cccc(OC)c3)cc2)[C@H]1CO	-0.2	-84.5*	.	76.9
COc1ccc2c3c(n(C)c2c1)[C@@H](CO)N(C(=O)Nc1ccc(F)cc1)CC31CN(Cc2cccnc2)C1	1.1	-72.4	.	.
C/C=C/c1ccc2c(c1)O[C@@H](CN(C)C(=O)Nc1ccccc1)[C@@H](C)CN([C@H](C)CO)S2(=O)=O	0.7	-16.2	-3.9	22.0
Cc1ccc(S(=O)(=O)Nc2ccc3c(c2)CC(=O)N([C@H](C)CO)C[C@H](C)[C@H](CN(C)Cc2ccc(C(=O)Nc4ccccc4N)cc2)O3)cc1	0.2	-88.1*	0.3	76.4
COc1ccc(S(=O)(=O)N(C)C[C@H]2OCCCC[C@H](C)Oc3ccc(NS(=O)(=O)c4cccs4)cc3C(=O)N([C@@H](C)CO)C[C@H]2C)cc1	16.7	-83.4*	-3.2	64.1
CC(=O)c1cccc(NC(=O)CSc2nc3ccc([N+](=O)[O-])cc3s2)c1	.	.	0.0	.
CCC(Sc1nnc(-c2ccc(NC(C)=O)cc2)n1C)C(=O)Nc1ccc(Br)cc1 (stereo not given)	.	.	-0.2	.
COc1cccc(S(=O)(=O)N2CCCCN3[C@@H](CO)[C@@H](c4ccc(C#CCC(C)C)cc4)[C@@H]3C2)c1	-1.9	-84.4*	.	93.4
Cc1noc(C)c1NC(=O)Nc1ccc2c(c1)C(=O)N([C@H](C)CO)C[C@@H](C)[C@@H](CN(C)S(C)(=O)=O)O2	0.3	-91.6*	.	94.3
COC(=O)C[C@H]1C[C@H]2c3cc(N(C)C)ccc3O[C@H]2[C@@H](CO)O1	36.1*	-1.2	-10.7	-38.0
C[C@H](CO)N1C[C@H](C)[C@H](CN(C)S(=O)(=O)c2ccccc2)OCc2ccccc2-c2c(n(C)c3ccccc23)C1=O	.	-35.5	.	.
C[C@@H]1CN([C@H](C)CO)C(=O)c2c(c3ccccc3n2C)-c2ccccc2CO[C@@H]1CN(C)S(=O)(=O)c1ccc(C(F)(F)F)cc1	-1.4	-86.4*	.	.
C[C@H]1CN([C@@H](C)CO)C(=O)c2c(c3ccccc3n2C)-c2ccccc2CO[C@H]1CN(C)S(=O)(=O)c1ccc(C(F)(F)F)cc1	-1.1	-91.1*	.	.
O=C(NCCCN1CCN(c2ccccc2[N+](=O)[O-])CC1)Nc1ccccc1F	.	.	-0.3	.
O=C(C[C@@H]1C[C@@H]2c3cc(NC(=O)Nc4ccc(C(F)(F)F)cc4)ccc3O[C@@H]2[C@H](CO)O1)NCc1ccc2c(c1)OCO2	-3.1	0.3	-0.2	44.6
C[C@@H]1CN([C@@H](C)CO)C(=O)c2cccc(NC(=O)Nc3ccccc3)c2O[C@@H]1CN(C)C(=O)Nc1ccc2c(c1)OCO2	0.4	-85.1*	-0.8	-3.2
C/C(=C/CCC(CO)C1CCC2(C)C3CCC4C(C)(C)C(OC5OC(CO)C(O)C(O)C5O)CCC45CC35CCC12C)COC1OC(COC2OC(CO)C(O)C(O)C2O)C(O)C(O)C1O (stereo not given)	.	.	2.5	.
CC(C)CC#Cc1ccc2c(c1)O[C@@H](CN(C)C(=O)Cc1cccnc1)[C@H](C)CN([C@H](C)CO)S2(=O)=O	-1.1	-35.4	37.7*	.
Cc1cc(C)cc(N2C(=O)CC(SCC(=O)Nc3ccc(Br)cc3)C2=O)c1 (stereo not given)	.	.	0.1	.
C[C@H](CO)N1C[C@H](C)[C@@H](CN(C)C)Oc2c(NC(=O)CCCCCC(=O)Nc3ccccc3N)cccc2C1=O	0.2	.	.	.
SMILES	KDM4C inh	Pf Dd2 growth	IDH1 mut inh	T cruzi growth
Cn1c(SCC(=O)Nc2ccccc2-c2ccccc2)nnc1-c1ccccn1	.	.	-0.1	.
C[C@H](CO)N1C[C@H](C)[C@@H](CN(C)Cc2ccncc2)OCCCC[C@H](C)Oc2ccc(NS(=O)(=O)c3cccs3)cc2C1=O	0.9	1.5	19.2	21.1
C[C@H]1CN([C@@H](C)CO)C(=O)c2c(c3ccccc3n2C)-c2ccccc2CO[C@H]1CN(C)S(=O)(=O)c1ccc([N+](=O)[O-])cc1	6.5	-89.2*	.	.
NS(=O)(=O)c1ccc(CCNC(=O)c2cc(-c3cccnc3)nc3ccc(Cl)cc23)cc1	.	.	0.3	.
N#Cc1ccc(-c2ccc(C3[C@@H]4CN(Cc5ccccc5F)C[C@H]3N4)cc2)cc1 (stereo not given in full)	14.2	-88.6*!	.	.
Cc1ccc(C)c(NC(=O)CN(c2ccc(F)c(Cl)c2)S(C)(=O)=O)c1	.	.	-0.6	.
COc1cccc(S(=O)(=O)N2CCCCN3[C@H](C2)[C@H](c2ccc(C4=CCCCC4)cc2)[C@@H]3CO)c1	-1.1	5.0	.	41.0
C[C@@H]1CN([C@H](C)CO)C(=O)CCCn2cc(nn2)CO[C@H]1CN(C)C(=O)c1ccc(N2CCN(C)CC2)cc1	1.1	-2.3	-0.1	-5.3
COc1ccccc1CNC(=O)C[C@H]1C[C@H]2c3cc(NC(=O)NC4CCCC4)ccc3O[C@H]2[C@@H](CO)O1	-2.0	13.0	0.1	68.3
COc1ccc(S(=O)(=O)N(C)C[C@@H]2Oc3cc(C#CC4CCCCC4)ccc3S(=O)(=O)N([C@H](C)CO)C[C@H]2C)cc1	-1.4	-85.7*	.	38.5
C[C@@H]1CN([C@@H](C)CO)C(=O)c2cc(NC(=O)CCC(F)(F)F)ccc2O[C@@H](C)CCCCO[C@H]1CN(C)C(=O)Nc1ccc(C(F)(F)F)cc1	-4.9	-31.2	-0.3	104.7
CC(C)NC(=O)N1[C@H](CO)[C@@H](c2ccccc2)C12CN(Cc1ccc(Cl)cc1)C2	-0.9	-87.5*	.	.
CCNC(=O)c1c(NC(=O)C(C)Oc2ccccc2F)sc2c1CCCC2 (stereo not given)	.	.	0.5	.
CCCC(=O)N1CCC2(CC1)CN(Cc1ccncc1)[C@@H](CO)c1[nH]c3cc(OC)ccc3c12	-0.5	-91.2*	.	.
Cn1cnnc1SCc1nc2ccc([N+](=O)[O-])cc2[nH]1	.	.	-1.5	.
CCCN(C)C[C@H]1OCCCC[C@@H](C)Oc2ccc(NS(=O)(=O)c3ccc(C)cc3)cc2C(=O)N([C@@H](C)CO)C[C@H]1C	0.6	-86.1*	.	55.3
COc1ccc(S(=O)(=O)N2CCCCN3[C@@H](CO)[C@H](c4ccc(-c5cccnc5)cc4)[C@@H]3C2)cc1	-1.5	-22.6	.	79.3

Screens from PubChem.
